Source: ChEMBL document CHEMBL2331285, “Optimization of 3,5-dimethylisoxazole derivatives as potent bromodomain ligands” (J Med Chem, 2013)
The source made the active and inactive calls. The rule behind the calls is not given here.

Key:
[1] = target: Bromodomain-containing protein 4 (Homo sapiens, UniProt O60885); assay: Binding affinity to human BRD4 bromodomain 1 using H4Ac4 peptide by amplified luminescent proximity homogeneous assay
NCI-H1975 [2] = assay: Cytotoxicity against human NCI-H1975 cells after 10 to 14 days by crystal violet staining based clonogenic survival assay; type: functional, cell-based
HeLa = assay: Cytotoxicity against human HeLa cells after 24 hrs by WST-1 assay; type: functional, cell-based
U2OS = assay: Cytotoxicity against human U2OS cells after 24 hrs by WST-1 assay; type: functional, cell-based
NCI-H1975 [3] = assay: Cytotoxicity against human NCI-H1975 cells after 72 hrs by MTS assay; type: functional, cell-based; details: NCI-H1975, 72 h
A549 = assay: Cytotoxicity against human A549 cells after 72 hrs by MTS assay; type: functional, cell-based; details: A549, 72 h
CREB-binding protein = CREB-binding protein (Homo sapiens, UniProt Q92793); assay: Binding affinity to CREBBP bromodomain (unknown origin) using H3K56Ac peptide by amplified luminescent proximity homogeneous assay
Chain of CREB-binding protein (Q92793 whole entry): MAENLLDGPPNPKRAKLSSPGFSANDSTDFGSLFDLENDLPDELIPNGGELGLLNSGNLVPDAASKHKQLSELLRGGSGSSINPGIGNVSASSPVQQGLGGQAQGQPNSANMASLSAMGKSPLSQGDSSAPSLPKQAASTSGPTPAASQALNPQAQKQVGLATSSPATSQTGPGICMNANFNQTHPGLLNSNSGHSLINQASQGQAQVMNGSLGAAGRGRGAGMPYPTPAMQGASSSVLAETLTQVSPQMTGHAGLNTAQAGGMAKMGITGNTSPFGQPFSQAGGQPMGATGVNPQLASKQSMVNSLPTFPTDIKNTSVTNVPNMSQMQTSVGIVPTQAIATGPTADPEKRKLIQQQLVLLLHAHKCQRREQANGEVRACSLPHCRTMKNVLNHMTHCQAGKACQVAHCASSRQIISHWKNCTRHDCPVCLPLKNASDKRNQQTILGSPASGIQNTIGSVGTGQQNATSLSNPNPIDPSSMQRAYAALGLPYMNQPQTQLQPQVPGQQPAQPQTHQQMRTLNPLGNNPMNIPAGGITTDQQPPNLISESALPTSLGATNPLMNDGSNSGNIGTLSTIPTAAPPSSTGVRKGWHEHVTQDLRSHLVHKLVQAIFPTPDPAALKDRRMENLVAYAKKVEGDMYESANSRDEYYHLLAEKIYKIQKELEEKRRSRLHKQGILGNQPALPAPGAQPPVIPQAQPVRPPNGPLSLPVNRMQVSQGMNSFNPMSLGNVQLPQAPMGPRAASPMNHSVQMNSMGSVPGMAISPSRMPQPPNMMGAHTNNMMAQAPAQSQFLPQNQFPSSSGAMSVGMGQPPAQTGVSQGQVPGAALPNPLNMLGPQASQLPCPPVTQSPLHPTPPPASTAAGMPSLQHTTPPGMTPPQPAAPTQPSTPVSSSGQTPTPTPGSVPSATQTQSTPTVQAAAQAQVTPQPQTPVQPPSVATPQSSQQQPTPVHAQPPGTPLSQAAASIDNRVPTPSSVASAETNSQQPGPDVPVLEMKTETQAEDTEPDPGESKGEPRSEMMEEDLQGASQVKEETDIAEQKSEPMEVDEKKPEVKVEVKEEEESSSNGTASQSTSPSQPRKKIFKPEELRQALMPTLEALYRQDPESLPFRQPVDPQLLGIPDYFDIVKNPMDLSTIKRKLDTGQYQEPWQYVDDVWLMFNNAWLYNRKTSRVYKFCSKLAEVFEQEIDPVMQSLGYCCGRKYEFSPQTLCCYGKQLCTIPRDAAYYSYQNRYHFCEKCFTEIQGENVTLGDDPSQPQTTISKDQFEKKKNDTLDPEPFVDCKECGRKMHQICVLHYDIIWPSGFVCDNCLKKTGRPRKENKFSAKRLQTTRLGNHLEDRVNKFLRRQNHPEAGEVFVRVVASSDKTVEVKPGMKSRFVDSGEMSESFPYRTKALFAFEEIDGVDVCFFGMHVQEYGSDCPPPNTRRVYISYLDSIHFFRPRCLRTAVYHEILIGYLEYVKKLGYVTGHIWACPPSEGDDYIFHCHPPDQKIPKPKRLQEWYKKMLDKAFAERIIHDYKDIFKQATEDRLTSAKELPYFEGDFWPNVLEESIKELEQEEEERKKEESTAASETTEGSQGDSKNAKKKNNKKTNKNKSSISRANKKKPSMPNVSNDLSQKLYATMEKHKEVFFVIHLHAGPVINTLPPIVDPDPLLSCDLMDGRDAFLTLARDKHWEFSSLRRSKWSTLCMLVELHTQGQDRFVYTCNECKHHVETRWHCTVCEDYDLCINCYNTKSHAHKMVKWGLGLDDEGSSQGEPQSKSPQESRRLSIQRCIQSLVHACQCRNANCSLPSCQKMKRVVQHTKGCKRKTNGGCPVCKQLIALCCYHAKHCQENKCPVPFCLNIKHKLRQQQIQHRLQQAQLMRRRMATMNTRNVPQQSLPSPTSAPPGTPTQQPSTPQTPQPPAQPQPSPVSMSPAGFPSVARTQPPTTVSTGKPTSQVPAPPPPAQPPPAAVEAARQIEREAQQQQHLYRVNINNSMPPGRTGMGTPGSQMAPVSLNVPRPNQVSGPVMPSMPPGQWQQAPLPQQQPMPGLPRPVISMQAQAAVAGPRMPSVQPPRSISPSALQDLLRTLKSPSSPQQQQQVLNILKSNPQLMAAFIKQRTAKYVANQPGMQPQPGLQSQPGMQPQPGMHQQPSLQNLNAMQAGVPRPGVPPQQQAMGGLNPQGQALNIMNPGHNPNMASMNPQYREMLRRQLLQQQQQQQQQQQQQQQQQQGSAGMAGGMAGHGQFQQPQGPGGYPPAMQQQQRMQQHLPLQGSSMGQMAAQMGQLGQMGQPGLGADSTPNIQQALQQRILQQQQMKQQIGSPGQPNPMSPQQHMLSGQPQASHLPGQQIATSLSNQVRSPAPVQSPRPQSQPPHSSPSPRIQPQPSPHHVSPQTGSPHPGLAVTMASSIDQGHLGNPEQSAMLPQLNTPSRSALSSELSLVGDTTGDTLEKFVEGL

Homo sapiens = species: Homo sapiens; assay: Selectivity ratio of IC50 for CREBBP bromodomain to IC50 for human BRD4 bromodomain 1 (unknown origin)
Outline: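 IC50 ratio, both values from AlphaScreen peptide displacement (protein and peptide 50 nM each, duplicates, sigmoidal fit). BRD4(1) used biotinylated tetra-acetylated H4 peptide (SGRGK(Ac)GGK(Ac)GLGK(Ac)GGAK(Ac)RHRK-biotin); CREBBP used biotinylated H3K56Ac peptide.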

MV4-11 = assay: Cytotoxicity against human MV4-11 cells after 72 hrs by MTS assay; type: functional, cell-based; details: MV4-11, 72 h

| SMILES | IC50 [1] [nM] | IC50 (HeLa) [nM] | IC50 (U2OS) [nM] | IC50 (CREB-binding protein) [nM] | also measured |
| --- | --- | --- | --- | --- | --- |
| Cc1noc(C)c1-c1cc(O)cc(C(=O)c2ccccc2)c1 | 544 |  |  |  |  |
| CC(=O)Oc1cc(-c2c(C)noc2C)cc(C(O)c2ccccc2)c1 (racemic) |  | > 100000 | > 100000 | 2480 | Activity (NCI-H1975 [2]): Active; IC50 (NCI-H1975 [3]): > 10000 nM; IC50 (A549): > 10000 nM |
| Cc1noc(C)c1-c1cc(OCCO)cc(C(O)c2ccccc2)c1 (stereo not given) | 1170 |  |  | 2810 |  |
| COCCOc1cc(-c2c(C)noc2C)cc(C(O)c2ccccc2)c1 (stereo not given) | 1380 |  |  | 2070 |  |
| COc1cc(-c2c(C)noc2C)cc(C(O)c2ccccc2)c1 (stereo not given) | 1360 |  |  | 3960 |  |
| Cc1noc(C)c1-c1cc(O)cc(C(O)c2ccccc2)c1 (racemic) |  | > 100000 | > 100000 |  | Activity (NCI-H1975 [2]): Active; IC50 (NCI-H1975 [3]): > 10000 nM; IC50 (A549): > 10000 nM |
| CCOc1cc(-c2c(C)noc2C)cc(C(O)c2ccccc2)c1 (stereo not given) | 640 |  |  | 4100 | Ratio IC50 (Homo sapiens): 6 |
| Cc1sc2c(c1C)C(c1ccc(Cl)cc1)=N[C@@H](CC(=O)OC(C)(C)C)c1nnc(C)n1-2 |  | > 100000 | > 100000 |  | IC50 (MV4-11): 242 nM |
| CCOc1cc(-c2c(C)noc2C)cc(C(C)O)c1 (stereo not given) |  |  |  |  | Ratio IC50 (Homo sapiens): 6 |
